One data set deals with T1, mouse TRPC5 (Mus musculus, UniProt Q9QX29).
T1 sequence (Q9QX29 1-975): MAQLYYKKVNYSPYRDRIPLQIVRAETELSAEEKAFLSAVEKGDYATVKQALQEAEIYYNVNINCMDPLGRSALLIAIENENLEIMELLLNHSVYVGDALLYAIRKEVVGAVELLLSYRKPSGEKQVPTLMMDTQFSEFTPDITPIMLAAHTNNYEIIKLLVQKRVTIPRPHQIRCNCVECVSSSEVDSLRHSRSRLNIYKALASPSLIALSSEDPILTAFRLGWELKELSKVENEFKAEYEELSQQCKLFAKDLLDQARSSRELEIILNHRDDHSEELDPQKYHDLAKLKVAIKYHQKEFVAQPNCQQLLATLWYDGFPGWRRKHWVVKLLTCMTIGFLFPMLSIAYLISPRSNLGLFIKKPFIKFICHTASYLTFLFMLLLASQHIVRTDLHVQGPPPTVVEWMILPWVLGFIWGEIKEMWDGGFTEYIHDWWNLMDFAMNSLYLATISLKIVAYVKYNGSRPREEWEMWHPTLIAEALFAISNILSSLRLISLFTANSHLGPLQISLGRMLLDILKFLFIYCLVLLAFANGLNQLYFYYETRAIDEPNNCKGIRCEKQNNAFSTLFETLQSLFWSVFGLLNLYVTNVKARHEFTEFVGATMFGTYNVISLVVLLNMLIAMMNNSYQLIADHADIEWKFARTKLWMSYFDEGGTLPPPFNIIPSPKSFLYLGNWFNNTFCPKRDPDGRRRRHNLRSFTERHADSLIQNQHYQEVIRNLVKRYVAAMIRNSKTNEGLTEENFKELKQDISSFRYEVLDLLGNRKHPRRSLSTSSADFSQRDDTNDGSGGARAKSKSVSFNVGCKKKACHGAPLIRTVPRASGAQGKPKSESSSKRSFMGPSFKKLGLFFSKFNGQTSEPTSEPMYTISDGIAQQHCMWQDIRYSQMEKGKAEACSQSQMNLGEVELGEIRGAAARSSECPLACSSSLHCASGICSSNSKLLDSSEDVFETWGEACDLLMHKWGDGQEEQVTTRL
Put plainly: Syncropatch automated patch clamp, inhibition of riluzole-induced TRPC5 currents. Type of data set: cell-based. To be noted: for IC50: TRPC5 IC50, riluzole (30 μM)-induced TRPC5 current; for IC50 / TRPC5 activity (in words): Syncropatch. Put shortly:
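Doxycycline-induced (0.5–1 μg/mL, 3 days) Flp-In T-REx-293 cells stably expressing mouse TRPC5, used in automated patch clamp. 200 ms ramps from −100 to +100 mV every 5–10 s. 30 μM riluzole activates currents and stays present with compound. Only cells with doubly-rectifying currents kept. % inhibition compares 3 ramps after vs before compound, normalized to a reference inhibitor at 3 μM. IC50 from three-parameter fit.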

The nature of data set [1]: Human plasma protein binding. Type of data set: in vitro ADME.
Data set [2] can be described thus: Mouse plasma protein binding. It counts as in vitro ADME.
The nature of data set [3]: Mouse liver microsome stability. It counts as in vitro ADME. To be noted: liver microsomes. (In general: Liver microsomes are a subcellular fraction often used to study metabolism.)
Data set [4] is described as follows: Human liver microsome stability. Type of data set: in vitro ADME. To be noted: liver microsomes.
Setting [5] is: rat, in vivo, intravenous, 0.25 mg/kg.

What is called IC50 is the concentration at which inhibition is half-maximal. Lower therefore signals greater potency. The inhibition is the drop in the measured response relative to a control, in per cent. Broadly, the fraction unbound is the share of the substance not bound to proteins or other matrix. A high value points to much free substance. What is called CLint scaled is the rate of metabolic loss divided by the concentration. Read a high CLint scaled as rapid turnover. As a reminder, the Kp is the ratio of the level in a tissue or fluid to that in plasma or blood. A word on the MRT inf: it is the average time that molecules of a dose stay in the body. Usually Vd stands for a proportionality between amount in the body and measured concentration, not a real space. A high value points to extensive tissue distribution. By clearance is commonly meant a measure of how efficiently the substance is removed, as volume per time. Read a low clearance as inefficient removal. A word on the half-life: it is the time in which the quantity being followed falls by half. A high value points to slow loss. As a reminder, the AUC is the area under the concentration-time curve, a measure of exposure.

Consider `Clc1ccc(Cn2c(N3CCCC3)nc3ccccc32)cn1` [9 t, 1‐((6‐Chloropyridin‐3‐yl)methyl)‐2‐(pyrrolidin‐1‐yl)‐1H‐benzo[d]imidazole], for which it took 3110 ± 940 nM to reach half-maximal inhibition on mouse TRPC5 (IC50). The inhibition at 3 µM on mouse TRPC5 (read-out: % Inhibition @ 3 μM) came out at 127%.

Take `O=C(c1ccccc1)n1c(N2CCCC2)nc2ccccc21` [9 u, Phenyl(2‐(pyrrolidin‐1‐yl)‐1H‐benzo[d]imidazol‐1‐yl)methanone]: the “TRPC5 activity (in words)” value at mouse TRPC5 was “inactive”.

`CN1CCC(N2CCN(c3nc4ccccc4n3Cc3ccccc3)CC2)CC1` [7 h, 1‐Benzyl‐2‐(4‐(1‐methylpiperidin‐4‐yl)piperazin‐1‐yl)‐1H‐benzo[d]imidazole]: the “TRPC5 activity (in words)” value at mouse TRPC5 is on record as “not productive”.

On mouse TRPC5, `CCCNc1nc2ccccc2n1Cc1ccc(Cl)cc1` [16 f, 1‐(4‐Chlorobenzyl)‐N‐propyl‐1H‐benzo[d]imidazol‐2‐amine] gave an IC50 of 68 ± 106 nM. The compound also gave an unbound share (fraction unbound) in data set [1] of 0.014. This compound also registered a fraction unbound in data set [2] of 0.036. Moreover, in data set [3], the intrinsic clearance (CLint scaled) was 867 mL/min/kg and the mCLHEP is 81.6 mL/min/kg. This compound had a Brain in “In vivo rat cassette PK” (Rat cassette (0.25 mpk), brain level for Kp) of 163. In “In vivo rat cassette PK” (Rat cassette (0.25 mpk), plasma level for Kp), this compound came in with a Plasma of 77.5. This compound showed a concentration ratio (Kp) in “In vivo rat cassette PK” (rat, brain/plasma, intravenous, 0.25 mpk) of 2.1. In “In vivo rat cassette PK” (setting [5]), the C0 stood at 140 ng/mL, the mean residence time (MRT inf) was 37.9 min, the Vd came to 2.3 L/kg and the clearance was determined as 57.8 mL/min/kg. This compound also had a half-life in “In vivo rat cassette PK” (setting [5]) of 43.3 min. Moreover, the AUC in “In vivo rat cassette PK” (rat, plasma, intravenous, 0.25 mg/kg) came out at 291 ng·h/mL. In data set [4], the intrinsic clearance (CLint scaled) is 127 mL/min/kg and the hCLHEP was 17.4 mL/min/kg.

The compound `COc1ccc2c(c1)nc(N1CCCC1)n2Cc1ccccc1` [14 h, 1‐Benzyl‐5‐methoxy‐2‐(pyrrolidin‐1‐yl)‐1H‐benzo[d]imidazole] registered an IC50 on mouse TRPC5 of 1150 ± 330 nM.

In turn, `C[C@@H]1CCCN1c1nc2ccccc2n1Cc1ccc(Cl)cc1` [16 e, (R)‐1‐(4‐Chlorobenzyl)‐2‐(2‐methylpyrrolidin‐1‐yl)‐1H‐benzo[d]imidazole] returned an IC50 against mouse TRPC5 of 2890 ± 700 nM.

In turn, `Clc1cccc(Cn2c(N3CCCC3)nc3ccccc32)c1` [9 d, 1‐(3‐Chlorobenzyl)‐2‐(pyrrolidin‐1‐yl)‐1H‐benzo[d]imidazole] came in with a concentration for half-maximal inhibition (IC50) against mouse TRPC5 of 720 ± 210 nM.

Regarding `Cc1cccc(Cn2c(N3CCCC3)nc3ccccc32)c1` [9 l, 1‐(3‐Methylbenzyl)‐2‐(pyrrolidin‐1‐yl)‐1H‐benzo[d]imidazole], the IC50 against mouse TRPC5 turned out to be 1900 nM.

`CCCNc1nc2ccccc2n1Cc1ccccc1` [7 f, 1‐Benzyl‐N‐propyl‐1H‐benzo[d]imidazol‐2‐amine] showed an IC50 against mouse TRPC5 of 720 ± 210 nM. The results for the free fraction (fraction unbound) in data set [1] and in data set [2] were 0.041 and 0.108, respectively. In addition, the figures for the CLint scaled in data set [3] and in data set [4] were 796 mL/min/kg and 103 mL/min/kg, respectively. For the same compound, in data set [3], the mCLHEP was determined as 80.9 mL/min/kg. This compound also had a hCLHEP in data set [4] of 16.8 mL/min/kg.

`COc1ccc(Cn2c(N3CCCC3)nc3ccccc32)cc1` [9 f, 1‐(4‐Methoxybenzyl)‐2‐(pyrrolidin‐1‐yl)‐1H‐benzo[d]imidazole] displayed a half-maximal inhibitory concentration (IC50) on mouse TRPC5 of 1150 ± 250 nM.

On to `O=S1(=O)CCN(c2nc3ccccc3n2Cc2ccc(Cl)cc2)CC1` [16 c, 4‐(1‐(4‐Chlorobenzyl)‐1H‐benzo[d]imidazol‐2‐yl)thiomorpholine‐1,1‐dioxide], for which the “TRPC5 activity (in words)” value on mouse TRPC5 was “not active”.

Regarding `Cc1ccc(Cn2c(N3CCCC3)nc3ccccc32)cc1` [9 k, 1‐(4‐Methylbenzyl)‐2‐(pyrrolidin‐1‐yl)‐1H‐benzo[d]imidazole], the IC50 at mouse TRPC5 worked out at 902 ± 340 nM.

`CC(C)CCNc1nc2ccccc2n1Cc1ccccc1` [7 g, 1‐Benzyl‐N‐isopentyl‐1H‐benzo[d]imidazol‐2‐amine]: at mouse TRPC5, 1300 ± 310 nM corresponded to half-maximal inhibition (IC50).

For the compound `c1ccc(Cn2c(CCN3CCCC3)nc3ccccc32)cc1` [7 j, 1‐Benzyl‐2‐(2‐(pyrrolidin‐1‐yl)ethyl)‐1H‐benzo[d]imidazole], on mouse TRPC5, the “TRPC5 activity (in words)” value was “moderate activity”.

As for `O=c1[nH]ncc(-c2ccc3c(c2)nc(N2CCCC2)n3Cc2ccccc2)c1Cl` [14 n, 5‐(1‐Benzyl‐2‐(pyrrolidin‐1‐yl)‐1H‐benzo[d]imidazol‐5‐yl)‐4‐chloropyridazin‐3(2H)‐one], at mouse TRPC5, the “TRPC5 activity (in words)” value was “not as active as 1” and it took 7550 ± 2520 nM to reach half-maximal inhibition (IC50).

`CC1CCN(c2nc3ccccc3n2Cc2ccc(Cl)cc2)CC1` [16 b, 1‐(4‐Chlorobenzyl)‐2‐(4‐methylpiperidin‐1‐yl)‐1H‐benzo[d]imidazole]: the “TRPC5 activity (in words)” value at mouse TRPC5 is “not active”.

`c1ccc(Cn2c(N3CCCC3)nc3ccccc32)cc1` [7 c, 1‐Benzyl‐2‐(pyrrolidin‐1‐yl)‐1H‐benzo[d]imidazole] yielded a half-maximal inhibitory concentration (IC50) against mouse TRPC5 of 4300 ± 1630 nM. In data set [1], this compound yielded an unbound share (fraction unbound) of 0.044. Also, in data set [2], the free fraction (fraction unbound) worked out at 0.036. Further, in data set [3], the intrinsic metabolic clearance (CLint scaled) was determined as 530 mL/min/kg and the mCLHEP came out at 77.0 mL/min/kg. In data set [4], this compound returned an intrinsic metabolic clearance (CLint scaled) of 164 mL/min/kg and a hCLHEP of 17.9 mL/min/kg.

At mouse TRPC5, `Clc1ccc(Cn2c(N3CCCC3)nc3ccccc32)cc1` [9 e, 1‐(4‐Chlorobenzyl)‐2‐(pyrrolidin‐1‐yl)‐1H‐benzo[d]imidazole] came in with an IC50 of 440 ± 140 nM. Also, the fraction unbound in data set [1] came out at 0.013. The compound also came in with an unbound share (fraction unbound) in data set [2] of 0.013. In data set [3], the CLint scaled was found to be 4260 mL/min/kg and the mCLHEP stood at 88.2 mL/min/kg. In addition, in data set [4], the intrinsic clearance (CLint scaled) is 278 mL/min/kg and the hCLHEP is recorded as 18.7 mL/min/kg.

For the compound `Fc1ccccc1Cn1c(N2CCCC2)nc2ccccc21` [9 a, 1‐(2‐Fluorobenzyl)‐2‐(pyrrolidin‐1‐yl)‐1H‐benzo[d]imidazole], 2690 nM corresponded to half-maximal inhibition against mouse TRPC5 (IC50).

Compound `Fc1cccc(Cn2c(N3CCCC3)nc3ccccc32)c1` [9 b, 1‐(3‐Fluorobenzyl)‐2‐(pyrrolidin‐1‐yl)‐1H‐benzo[d]imidazole] showed a concentration for half-maximal inhibition (IC50) on mouse TRPC5 of 1490 ± 310 nM.

Turning to `COc1ccc(Cn2c(N3CCCC3)nc3ccccc32)cc1F` [9 g, 1‐(3‐Fluoro‐4‐methoxybenzyl)‐2‐(pyrrolidin‐1‐yl)‐1H‐benzo[d]imidazole], the half-maximal inhibitory concentration (IC50) against mouse TRPC5 is 1780 ± 430 nM.

On to `Fc1ccc(Cn2c(N3CCCC3)nc3ccccc32)cc1` [9 c, 1‐(4‐Fluorobenzyl)‐2‐(pyrrolidin‐1‐yl)‐1H‐benzo[d]imidazole], for which the half-maximal inhibitory concentration (IC50) against mouse TRPC5 is 590 ± 140 nM.

With `c1ccc(Cn2c(N3CCC4(CC3)CNC4)nc3ccccc32)cc1` [7 i, 7‐(1‐Benzyl‐1H‐benzo[d]imidazol‐2‐yl)‐2,7‐diazaspiro[3.5]nonane], the “TRPC5 activity (in words)” value on mouse TRPC5 is on record as “not productive”.

As for `CC1CCCCN1c1nc2ccccc2n1Cc1ccc(Cl)cc1` (stereo not drawn) [16 a, 1‐(4‐Chlorobenzyl)‐2‐(2‐methylpiperidin‐1‐yl)‐1H‐benzo[d]imidazole], the “TRPC5 activity (in words)” value at mouse TRPC5 is given as “not active”.

Take `O=S(=O)(c1ccccc1)n1c(N2CCCC2)nc2ccccc21` [9 v, 1‐(Phenylsulfonyl)‐2‐(pyrrolidin‐1‐yl)‐1H‐benzo[d]imidazole]: at mouse TRPC5, the “TRPC5 activity (in words)” value is “inactive”.

As to `Cc1cc2nc(N3CCCC3)n(Cc3ccccc3)c2cc1C` [14 b, 1‐Benzyl‐5,6‐dimethyl‐2‐(pyrrolidin‐1‐yl)‐1H‐benzo[d]imidazole], at mouse TRPC5, the “TRPC5 activity (in words)” value is “moderate activity” and half-maximal inhibition (IC50) was put at 12300 nM.

In turn, `Fc1cc(Cl)ccc1Cn1c(N2CCCC2)nc2ccccc21` [9 n, 1‐(4‐Chloro‐2‐fluorobenzyl)‐2‐(pyrrolidin‐1‐yl)‐1H‐benzo[d]imidazole] returned an IC50 at mouse TRPC5 of 840 ± 230 nM. Besides, the figures for the fraction unbound in data set [1] and in data set [2] were 0.01 and 0.0217, respectively. Also, the CLint scaled is 3200 mL/min/kg in data set [3] and 239 mL/min/kg in data set [4]. Besides, the mCLHEP in data set [3] is 87.6 mL/min/kg. The same compound had a hCLHEP in data set [4] of 18.5 mL/min/kg.

The values are drawn from article PMC9308755 (Chemmedchem, 2022).
